ChEMBL document CHEMBL5634116, “Strategies for developing retinoic acid receptor alpha-selective antagonists as novel agents for male contraception” (Eur J Med Chem, 2023)

Key:
[1] = biological target: T1, Retinoic acid receptor alpha (Homo sapiens, UniProt P10276); test: Antagonist activity at recombinant human RAR-alpha expressed in mammalian cells in presence of 9-cis-RA by luciferase reporter gene based transactivation assay; format: cell-based
T1 sequence (P10276 whole entry): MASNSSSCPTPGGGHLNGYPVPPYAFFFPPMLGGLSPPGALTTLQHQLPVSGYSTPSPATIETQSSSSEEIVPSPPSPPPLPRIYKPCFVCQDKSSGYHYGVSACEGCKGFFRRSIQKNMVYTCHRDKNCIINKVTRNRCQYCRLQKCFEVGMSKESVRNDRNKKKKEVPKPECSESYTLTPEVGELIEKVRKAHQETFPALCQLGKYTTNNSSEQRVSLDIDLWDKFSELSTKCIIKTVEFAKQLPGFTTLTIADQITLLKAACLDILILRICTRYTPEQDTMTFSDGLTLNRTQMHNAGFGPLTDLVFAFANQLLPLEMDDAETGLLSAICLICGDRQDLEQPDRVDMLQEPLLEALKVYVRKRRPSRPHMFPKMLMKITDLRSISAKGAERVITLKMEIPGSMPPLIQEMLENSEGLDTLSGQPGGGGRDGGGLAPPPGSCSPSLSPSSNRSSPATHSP
Summary of the method: (§1)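 Compounds 8-point dose response in triplicate, DMSO final 0.4%; overnight at 37 °C, 5% CO2; luminescence after 30 min detection reagent. IC50 by four-parameter logistic fit; agonist-free wells set background.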

[2] = biological target: T2, Retinoic acid receptor beta (Homo sapiens, UniProt P10826); test: Antagonist activity at recombinant human RAR-beta expressed in mammalian cells in presence of ATRA by luciferase reporter gene based transactivation assay; format: cell-based
T2 sequence (P10826 whole entry): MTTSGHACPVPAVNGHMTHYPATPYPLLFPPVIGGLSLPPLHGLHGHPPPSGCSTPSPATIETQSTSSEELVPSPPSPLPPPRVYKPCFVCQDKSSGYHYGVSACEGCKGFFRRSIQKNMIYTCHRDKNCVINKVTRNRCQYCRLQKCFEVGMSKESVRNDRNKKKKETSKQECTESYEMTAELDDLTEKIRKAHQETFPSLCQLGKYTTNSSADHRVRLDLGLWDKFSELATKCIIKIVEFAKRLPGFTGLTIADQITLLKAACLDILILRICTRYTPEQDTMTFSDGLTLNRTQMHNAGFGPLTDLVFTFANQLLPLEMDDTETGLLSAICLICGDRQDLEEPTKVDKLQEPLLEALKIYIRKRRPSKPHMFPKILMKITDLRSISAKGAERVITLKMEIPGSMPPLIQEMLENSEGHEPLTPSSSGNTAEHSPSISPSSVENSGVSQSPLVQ

[3] = biological target: T3, Retinoic acid receptor gamma (Homo sapiens, UniProt P13631); test: Antagonist activity at recombinant human RAR-gamma expressed in mammalian cells in presence of ATRA by luciferase reporter gene based transactivation assay; format: cell-based; summary of the method: as §1
T3 sequence (P13631 whole entry): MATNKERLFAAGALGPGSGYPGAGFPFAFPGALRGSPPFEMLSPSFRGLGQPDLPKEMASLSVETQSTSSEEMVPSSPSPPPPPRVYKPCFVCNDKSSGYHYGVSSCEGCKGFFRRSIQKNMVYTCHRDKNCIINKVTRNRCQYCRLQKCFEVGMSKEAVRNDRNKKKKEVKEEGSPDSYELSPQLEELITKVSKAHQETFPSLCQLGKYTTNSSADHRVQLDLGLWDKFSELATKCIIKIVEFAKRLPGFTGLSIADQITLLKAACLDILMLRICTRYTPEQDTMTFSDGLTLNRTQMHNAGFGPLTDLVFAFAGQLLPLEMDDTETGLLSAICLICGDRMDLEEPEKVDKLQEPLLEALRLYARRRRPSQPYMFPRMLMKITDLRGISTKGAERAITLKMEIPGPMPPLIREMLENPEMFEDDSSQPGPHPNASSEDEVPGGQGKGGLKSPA

[4] = biological target: T2, Retinoic acid receptor beta; test: Agonist activity at recombinant human RAR-beta expressed in mammalian cells by luciferase reporter gene based transactivation assay; format: cell-based
Summary of the method: (§2)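 Human RAR-subtype luciferase reporter cells (RARE-driven). Compounds in DMSO (final 0.4%) tested as 8-point dose response in triplicate. Incubated overnight at 37 °C in 5% CO2, then detection reagent 30 min at r.t. and luminescence measured. EC50 by four-parameter logistic fit, mean ± SEM from geometric mean of log EC50 across independent experiments.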

[5] = biological target: T3, Retinoic acid receptor gamma; test: Agonist activity at recombinant human RAR-gamma expressed in mammalian cells by luciferase reporter gene based transactivation assay; format: cell-based; summary of the method: as §2
[6] = biological target: T4, Retinoic acid receptor alpha (Homo sapiens) (UniProt P10276); test: Agonist activity at recombinant human RAR-alpha expressed in mammalian cells by luciferase reporter gene based transactivation assay relative to control; format: cell-based
T4 sequence (whole entry): T1 sequence (P10276 whole entry)
Summary of the method: (§3)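 Transactivation in proprietary reporter cells expressing recombinant human RAR subtype with RARE-linked beetle luciferase. Compounds in DMSO (final 0.4%), 8-point dose response in triplicate; cells added, incubated overnight at 37 °C, 5% CO2, then luciferase reagent 30 min r.t., luminescence read.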

[7] = biological target: T5, Retinoic acid receptor beta (Homo sapiens) (UniProt P10826); test: Agonist activity at recombinant human RAR-beta expressed in mammalian cells by luciferase reporter gene based transactivation assay relative to control; format: cell-based; summary of the method: as §3
T5 sequence (whole entry): T2 sequence (P10826 whole entry)

[8] = biological target: T6, Retinoic acid receptor gamma (Homo sapiens) (UniProt P13631); test: Agonist activity at recombinant human RAR-gamma expressed in mammalian cells by luciferase reporter gene based transactivation assay relative to control; format: cell-based; summary of the method: as §3
T6 sequence (whole entry): T3 sequence (P13631 whole entry)

[9] = biological target: T1, Retinoic acid receptor alpha

`CC1(C)CC=C(c2ccc(N3CCOCC3)cc2)c2cc(NC(=O)c3ccc(C(=O)O)c([N+](=O)[O-])c3)ccc21` was tested, and the IC50 [1] was over 3.3 µM, the IC50 [2] was over 3.3 µM and the IC50 [3] was over 3.3 µM.
`Cc1ccc(C2=CCC(C)(C)c3ccc(C(=O)Nc4cc(F)c(C(=O)O)c(F)c4)cc32)cc1` was tested, and the IC50 [1] was 0.43 µM, the IC50 [2] was over 3.3 µM and the IC50 [3] was over 3.3 µM.
With `Cc1ccc(C2=CC(C)(C)Oc3c(Br)cc(S(=O)(=O)Nc4cc(F)c(C(=O)O)c(F)c4)cc32)cc1` the IC50 [1] was over 3.3 µM, the IC50 [2] was over 3.3 µM and the IC50 [3] was over 3.3 µM.
In the case of `Cc1ccc(C2=CCC(C)(C)c3ccc(C(=O)Nc4ccc(C(=O)O)cc4)cc32)cc1`, the EC50 [4] is reported as 0.055 µM, the EC50 [5] is reported as over 3.3 µM and the IC50 [1] is reported as 0.029 µM. For the same molecule, the IC50 [2] was over 3.3 µM, the IC50 [3] was 2.6 µM and the Emax [6] was 9%. The Emax ([7]; filed as agonist) was 46% and the Emax [8] was 15%.
Work on `CC1(C)CC=C(c2ccc(N3CCOCC3)cc2)c2cc(NC(=O)Nc3ccc(C(=O)O)cc3)ccc21` yielded an IC50 [1] of over 3.3 µM, an IC50 [2] of over 3.3 µM and an IC50 [3] of over 3.3 µM.
Molecule `Cc1ccc(C2=CC(C)(C)Oc3ccc(NS(=O)(=O)c4ccc(C(=O)O)cc4)cc32)cc1` has an IC50 [1] of over 3.3 µM, an IC50 [2] of over 3.3 µM and an IC50 [3] of over 3.3 µM.
`Cc1ccc(C2=CC(C)(C)Oc3ccc(S(=O)(=O)Nc4ccc(C(=O)O)cc4)cc32)cc1` was tested, and the IC50 [1] was over 3.3 µM, the IC50 [2] was over 3.3 µM and the IC50 [3] was over 3.3 µM.
`Cc1ccc(C2=CCC(C)(C)c3ccc(-c4ccc5cc(C(=O)O)ccc5n4)cc32)cc1` showed an IC50 [1] of over 3.3 µM, an IC50 [2] of 0.021 µM and an IC50 [3] of 0.13 µM.
`CC1(C)CC=C(c2cccs2)c2cc(C(=O)Nc3ccc(C(=O)O)cc3)ccc21` was tested, and the EC50 [4] was 0.015 µM, the IC50 [1] was 0.44 µM and the IC50 [2] was over 3.3 µM. For the same molecule, the IC50 [3] was over 3.3 µM, the Emax [6] was 3% and the Emax ([7]; filed as agonist) was 167%.
`Cc1ccc(C2=CCC(C)(C)c3ccc(N4CCc5cc(C(=O)O)ccc5C4)cc32)cc1` was tested, and the IC50 [1] was over 3.3 µM, the IC50 [2] was 0.35 µM and the IC50 [3] was over 3.3 µM.
`CC1(C)CC=C(c2ccccc2)c2cc(C(=O)Nc3ccc(C(=O)O)cc3)ccc21` gave an EC50 [4] of 0.025 µM, an EC50 [5] of 0.56 µM and an IC50 [1] of 0.14 µM. The IC50 [2] was over 3.3 µM, the IC50 [3] was over 3.3 µM and the Emax [6] was 4%. It also gave an Emax ([7]; filed as agonist) of 150% and an Emax ([8]; filed as agonist) of 47%.
`CC1(C)CC=C(c2ccc(CN3CCOCC3)cc2)c2cc(C(=O)Nc3ccc(C(=O)O)cc3)ccc21` showed an IC50 [1] of 0.52 µM, an IC50 [2] of 0.173 µM and an IC50 [3] of over 3.3 µM. It also gave an Emax [6] of 0%, an Emax [7] of 0% and an Emax [8] of 0%.
Molecule `CC1(C)CC=C(c2ccccc2)c2cc(C(=O)NCc3ccc(C(=O)O)cc3)ccc21` has an IC50 [1] of over 3.3 µM, an IC50 [2] of over 3.3 µM and an IC50 [3] of over 3.3 µM.
`CC1(C)CC=C(c2ccc(N3CCOCC3)cc2)c2cc(NC(=O)c3ccc(C(=O)O)cc3)ccc21` was tested, and the IC50 [1] was over 3.3 µM, the IC50 [2] was 0.73 µM and the IC50 [3] was over 3.3 µM.
Molecule `CC1(C)CC=C(c2ccccc2)c2cc(NC(=O)Nc3ccc(C(=O)O)cc3)ccc21` has an IC50 [1] of over 3.3 µM, an IC50 [2] of over 3.3 µM and an IC50 [3] of over 3.3 µM.
Work on `Cc1ccc(C2=CC(C)(C)Oc3ccc(S(=O)(=O)Nc4cc(F)c(C(=O)O)c(F)c4)cc32)cc1` yielded an IC50 [1] of over 3.3 µM, an IC50 [2] of over 3.3 µM and an IC50 [3] of over 3.3 µM.
`CC1(C)CC=C(c2ccc(CN3CCOCC3)cc2)c2cc(NC(=O)c3ccc(C(=O)O)cc3)ccc21` gave an IC50 [1] of 1.5 µM, an IC50 [2] of over 3.3 µM and an IC50 [3] of over 3.3 µM.
`CC1(C)CC=C(c2ccccc2)c2cc(/C=C/c3ccc(C(=O)O)cc3)ccc21` showed an EC50 [5] of 0.12 µM, an IC50 [1] of 0.0094 µM and an IC50 [3] of 0.0075 µM. For the same molecule, the Emax [8] was 26% and the IC50 [9] was about 0.01 µM.
With `Cc1ccc(C2=CCC(C)(C)c3ccc(C(=O)N4CCc5cc(C(=O)O)ccc5C4)cc32)cc1` the IC50 [1] was over 3.3 µM, the IC50 [2] was over 3.3 µM and the IC50 [3] was over 3.3 µM.
`CC1(C)CC=C(c2cnc3ccccc3c2)c2cc(C(=O)Nc3ccc(C(=O)O)cc3)ccc21` gave an IC50 [1] of 0.27 µM, an IC50 [2] of 0.26 µM and an IC50 [3] of 2.7 µM.
`CC1(C)CC=C(c2ccc(N3CCOCC3)cc2)c2cc(C(=O)Nc3ccc(C(=O)O)cc3)ccc21` showed an IC50 [1] of 1.1 µM, an IC50 [2] of over 3.3 µM and an IC50 [3] of 1.5 µM.
In the case of `Cc1ccc(C2=CC(C)(C)Oc3c(Br)cc(S(=O)(=O)Nc4ccc(C(=O)O)cc4)cc32)cc1`, the IC50 [1] is reported as over 3.3 µM, the IC50 [2] is reported as over 3.3 µM and the IC50 [3] is reported as over 3.3 µM.
`Cc1ccc(C2=CCC(C)(C)c3ccc(NC(=O)Nc4ccc(C(=O)O)cc4)cc32)cc1` was tested, and the IC50 [1] was over 3.3 µM, the IC50 [2] was 0.84 µM and the IC50 [3] was over 3.3 µM.
Work on `Cc1ccc(C2=CCC(C)(C)c3ccc(C(=O)NCc4ccc(C(=O)O)cc4)cc32)cc1` yielded an IC50 [1] of over 3.3 µM, an IC50 [2] of over 3.3 µM and an IC50 [3] of over 3.3 µM.
`CC1(C)CC=C(c2ccc(C(=O)N3CCOCC3)cc2)c2cc(NC(=O)c3ccc(C(=O)O)cc3)ccc21` gave an IC50 [1] of over 3.3 µM, an IC50 [2] of over 3.3 µM and an IC50 [3] of over 3.3 µM.
